Source: PubChem (Broad Institute)
Hits are enriched below; roughly 2.2% of the tested compounds scored in any of these assays.
dFosB act – mouse delta FosB homodimer activation | 0.99% of 340,000 active | P13346 | activation, % at 25 µM | purified delta FosB, TAMRA-CDK5 oligo fluorescence polarization; percent of positive-control signal above neutral wells;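 active means mean activation above about 17%, with every replicate also reaching it, limit read from the data, passing the limit was not always enough; inconclusive means only one of the two conditions met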
Target sequence (P13346 whole entry, looked up): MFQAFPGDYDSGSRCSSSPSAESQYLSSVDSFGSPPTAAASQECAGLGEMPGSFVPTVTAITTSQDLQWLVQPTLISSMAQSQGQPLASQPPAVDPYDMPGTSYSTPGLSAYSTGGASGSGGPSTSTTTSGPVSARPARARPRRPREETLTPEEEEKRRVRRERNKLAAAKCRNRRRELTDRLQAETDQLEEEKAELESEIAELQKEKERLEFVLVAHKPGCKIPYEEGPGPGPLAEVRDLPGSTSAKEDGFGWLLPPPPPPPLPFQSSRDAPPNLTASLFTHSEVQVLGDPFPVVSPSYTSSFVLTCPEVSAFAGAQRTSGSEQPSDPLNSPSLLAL
FGF22 binding – shifts melting point of recombinant human FGF22; activity (Tm shift, normalised), % at 9.99 µM; 1.5% of 340,000 active; recombinant FGF22 thermal shift, SYPRO orange fluorescence; percent of sucrose octasulfate shift, DMSO zero;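 active means mean Tm shift, scaled 0 neutral to 100 positive control, at about 1.3% or above, every replicate too, limit read from the data; inconclusive means no clear call, values can overlap the other calls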
Target sequence (Q9HCT0 whole entry, looked up): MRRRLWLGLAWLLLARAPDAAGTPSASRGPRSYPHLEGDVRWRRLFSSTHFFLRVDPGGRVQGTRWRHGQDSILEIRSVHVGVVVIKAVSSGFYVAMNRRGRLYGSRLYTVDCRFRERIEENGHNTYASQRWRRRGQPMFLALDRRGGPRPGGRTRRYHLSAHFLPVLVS
S100A4 inh HTS – inhibitors of human S100A4 binding to myosin IIA peptide; P26447; S100A4/TAMRA-MyoIIA peptide fluorescence polarization; inhibition, % at 10.7 µM; 0.14% of 360,000 active;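 active means mean inhibition of at least 70% across replicates, with every replicate also reaching that level; inconclusive means mean inhibition reaches 70% but some replicates fall short; inactive means mean inhibition below 70%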
Target sequence (P26447 whole entry, looked up): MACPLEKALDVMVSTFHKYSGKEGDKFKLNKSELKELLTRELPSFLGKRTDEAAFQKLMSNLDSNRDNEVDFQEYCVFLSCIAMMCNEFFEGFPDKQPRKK
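Material: human S100A4 monomer with TAMRA-labelled myosin IIA peptide; buffer or medium: HEPES pH 7.2 with CaCl2, KCl, NaCl, DTT, Triton; compound dosing: one concentration per compound; schedule: 5 min incubation before reading; benchmarks: neutral control DMSO, positive control TFP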
F508del corr – CFTR F508del correction in bronchial cells; 0.36% of 350,000 active; CFBE cells, YFP halide quenching; stimulated with forskolin plus potentiator P3; % fluorescence drop versus neutral controls; activity (quench increase), % at 7.58 µM;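 active means mean added fluorescence quench of at least 8% versus neutral control, with both replicates also reaching 8%; inconclusive means only one of the mean or replicate conditions met; inactive means mean below 8% and not both replicates reaching 8%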;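 further: cells transiently co-express mutant CFTR-F508del with the halide-sensitive YFP; corrector assay measuring rescue of mutant channel to the surface after 24 h compound exposure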
Active calls of the source: *.

How did Cc1ccc(C(=O)OCC(=O)NCc2ccco2)s1 do in these assays?
dFosB act: -10; FGF22 binding: 44*; S100A4 inh HTS: -4; F508del corr: 0

How did COc1ccc(Cl)cc1C(=O)NNC(=O)CSc1nnc2ccccn12 do in these assays?
dFosB act: -2; FGF22 binding: 44*; S100A4 inh HTS: -2; F508del corr: 0

What do the screens show for `CN(C)c1ccc2c(c1)[C@@H]1C[C@@H](CC(=O)NCc3ccncc3)O[C@H](CO)[C@@H]1O2`?
FGF22 binding: 0; S100A4 inh HTS: 8; F508del corr: 1

Results for Cc1csc2sc(-c3ccnc(SCC(=O)NCc4ccccc4)n3)c(C)c12 ?
dFosB act: -16; FGF22 binding: 0; S100A4 inh HTS: -1; F508del corr: 16*

How did CCCc1nnc(NC(=O)CCC(=O)Nc2ccc(Cl)cc2)s1 do in these assays?
dFosB act: 5; FGF22 binding: 0; S100A4 inh HTS: -2; F508del corr: -2

What do the screens show for `CCN(CC)S(=O)(=O)c1ccc(NC2=NS(=O)(=O)c3ccccc32)cc1`?
dFosB act: 1; FGF22 binding: 0; S100A4 inh HTS: -3; F508del corr: -1

How did COc1ccc(C(=O)NNC(=O)CCC(=O)Nc2ccc(C)cc2C)cc1 do in these assays?
dFosB act: -3; FGF22 binding: 0; S100A4 inh HTS: 5; F508del corr: -2

Results for Cc1nc2nc[nH]n2c(=O)c1NS(=O)(=O)c1ccc(F)cc1 ?
dFosB act: -5; FGF22 binding: 0; S100A4 inh HTS: -4; F508del corr: -1

What do the screens show for `C[C@H](CO)N1C[C@H](C)[C@H](CN(C)C(=O)NC2CCCCC2)Oc2ncc(-c3cc4ccccc4o3)cc2C1=O`?
FGF22 binding: -1; S100A4 inh HTS: -1; F508del corr: 8.7*

How did CC(CC(=O)N1CCN(c2ccc(C(F)(F)F)cn2)CC1)n1ccnc1 (configuration not stated) do in these assays?
dFosB act: -3; FGF22 binding: 43*; S100A4 inh HTS: -3; F508del corr: 1

How did O=C(CSc1nnc(Cn2c(=O)sc3ccccc32)n1-c1ccccc1)NCc1ccco1 do in these assays?
dFosB act: 1; FGF22 binding: 0; S100A4 inh HTS: -11; F508del corr: 10*

Results for COc1cccc(C#Cc2ccc3c(c2)O[C@@H](CN(C)C(=O)c2ccccn2)[C@H](C)CN([C@@H](C)CO)S3(=O)=O)c1 ?
FGF22 binding: 0; S100A4 inh HTS: 3; F508del corr: 9.8*

How did Cc1noc(C)c1NC(=O)Nc1ccc2c(c1)CC(=O)N([C@@H](C)CO)C[C@H](C)[C@@H](CN(C)S(=O)(=O)c1c(C)noc1C)O2 do in these assays?
FGF22 binding: 0; S100A4 inh HTS: 13; F508del corr: -2

What do the screens show for `CC1C(=O)C(C)C(c2cc(Cl)ccc2O)NC1c1cc(Cl)ccc1O` (configuration not stated)?
dFosB act: 20*; FGF22 binding: 0; S100A4 inh HTS: -2; F508del corr: 0

Results for C=CCN1c2ccccc2[C@]23C[C@@H](C(=O)OC)N(C(=O)c4cccs4)C2=NC(C(=O)OC)=C(C(=O)OC)[C@H]13 ?
dFosB act: 2; FGF22 binding: 0; S100A4 inh HTS: 1; F508del corr: 8.0*

Results for CC(=O)NS(=O)(=O)c1ccc(NC(=S)NC(=O)Cc2ccccc2)cc1 ?
dFosB act: 5; FGF22 binding: 43*; S100A4 inh HTS: -1; F508del corr: 1

What do the screens show for `Nc1ccccc1SCc1ccccc1`?
dFosB act: 3; FGF22 binding: 43*; S100A4 inh HTS: -4; F508del corr: -3

How did CC1CN(c2ccc([N+](=O)[O-])c(NCCOc3ccccc3)c2)CC(C)N1 (configuration not stated) do in these assays?
dFosB act: 3; FGF22 binding: 0; S100A4 inh HTS: 0; F508del corr: 1

How did O=C(CSC1=NNC(c2ccccn2)S1)Nc1ccccc1 (configuration not stated) do in these assays?
dFosB act: 6; FGF22 binding: 0; S100A4 inh HTS: 0; F508del corr: 11*

Results for COc1ccccc1NC(=S)NN=C(C)c1ccccn1 ?
dFosB act: -8; FGF22 binding: 0; S100A4 inh HTS: -15; F508del corr: 8.5*

Results for CCN(C(=O)CSc1nc2cc(Cl)ccc2c(=O)n1Cc1ccco1)C1CCS(=O)(=O)C1 (configuration not stated) ?
dFosB act: -2; FGF22 binding: 44*; S100A4 inh HTS: -4; F508del corr: 3

Results for [O-][N+](=C(c1ccccc1)c1ccccc1)c1ccccc1 ?
dFosB act: 1; FGF22 binding: 43*; S100A4 inh HTS: -4; F508del corr: 4

What do the screens show for `CCOCC(=O)Nc1cc(C(=O)NCCc2ccccc2)ccc1Cl`?
dFosB act: -6; FGF22 binding: 11*; S100A4 inh HTS: -3; F508del corr: -1

What do the screens show for `NS(=O)(=O)c1ccc(NC(=O)COC(=O)CCC2CCCC2)cc1`?
dFosB act: 3; FGF22 binding: 0; S100A4 inh HTS: -4; F508del corr: 4

How did CC(C)NC(=O)N(C)C[C@H]1OCCCC[C@@H](C)Oc2ccc(NS(=O)(=O)c3ccccc3)cc2C(=O)N([C@@H](C)CO)C[C@@H]1C do in these assays?
FGF22 binding: 0; S100A4 inh HTS: 17; F508del corr: 0

What do the screens show for `O=c1[nH][nH]c(-c2ccccc2)c1C=Nc1ccccc1`?
dFosB act: 5

Results for COc1ccc(/C=N/Nc2cc(N(C)C)nc(N(C)C)n2)cc1 ?
dFosB act: 5; FGF22 binding: 0; S100A4 inh HTS: 4

How did Cc1ccc(S(=O)(=O)N[C@@H]2CC[C@@H](CCn3cc(-c4cccc(F)c4)nn3)O[C@@H]2CO)cc1 do in these assays?
FGF22 binding: 0; S100A4 inh HTS: -4; F508del corr: 0

Results for CCc1ccccc1NC(=O)c1nnn(CC(=O)Nc2cccc(C)c2)c1N ?
dFosB act: 7; S100A4 inh HTS: -2

Results for CN(c1ccc(-c2csc(NC(=O)CCCc3nc4ccccc4c(=O)[nH]3)n2)cc1)S(C)(=O)=O ?
FGF22 binding: 44*; S100A4 inh HTS: -1; F508del corr: 1

Results for CC(C)c1cc(C(=O)Nc2cccc(Cl)c2)no1 ?
dFosB act: 1

What do the screens show for `C[C@@H]1CCCCO[C@@H](CN(C)CC2CCCCC2)[C@H](C)CN([C@@H](C)CO)C(=O)c2cc(NC(=O)Nc3ccc4c(c3)OCO4)ccc2O1`?
FGF22 binding: 1.4*; S100A4 inh HTS: -17; F508del corr: 2

What do the screens show for `C[C@H](CO)N1C[C@H](C)[C@@H](CN(C)S(=O)(=O)c2ccc(Cl)cc2)Oc2ccc(NC(=O)C3CCCCC3)cc2C1=O`?
S100A4 inh HTS: 6; F508del corr: 1

What do the screens show for `CCOc1cc(/C=C(\CC(=O)O)c2nc3ccccc3s2)ccc1OC`?
dFosB act: -3; FGF22 binding: -1; S100A4 inh HTS: -2; F508del corr: -1

What do the screens show for `C=CCOc1ccc(C[C@H](N)C(=O)NC[C@H]2O[C@@H](n3cc(C)c(=O)[nH]c3=O)C[C@@H]2O)cc1`?
FGF22 binding: 0; S100A4 inh HTS: 1; F508del corr: -1

What do the screens show for `CN(C)C(=O)c1ccc(-c2cccc(-c3nc(C(=O)N(C)C)cc4c3[C@@H](CCO)N([S@](=O)C(C)(C)C)C4)c2)cc1`?
FGF22 binding: 0; S100A4 inh HTS: -56; F508del corr: -1
